Active and inactive are the calls of the source. No cut-off for these calls is given here.
Experiments:
Mus musculus [1] = assay: Anticonvulsant activity in albino CF1 mouse assessed as protection against maximal electroshock-induced seizures at 100 mg/kg, ip after 4 hrs; type: functional, organism-based; parameters: dose 100 mg/kg
How it was run: (§1)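 Mice dosed ip at 30, 100 or 300 mg/kg, then tested 0.5 h and 4 h after administration in the MES or scMet test. Protection was recorded as animals protected over animals tested. Neurotoxicity was recorded as motor impairment or sedation, as animals affected over animals tested.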

Mus musculus [2] = assay: Anticonvulsant activity in albino CF1 mouse assessed as protection against maximal electroshock-induced seizures at 300 mg/kg, ip after 0.5 hrs; type: functional, organism-based; parameters: dose 300 mg/kg; how it was run: as §1
Mus musculus [3] = assay: Anticonvulsant activity in albino CF1 mouse assessed as protection against subcutaneous metrazol-induced seizures at 300 mg/kg, ip after 0.5 hrs; type: functional, organism-based; parameters: dose 300 mg/kg; how it was run: as §1
Mus musculus [4] = assay: Anticonvulsant activity in albino CF1 mouse assessed as protection against subcutaneous metrazol-induced seizures at 100 mg/kg, ip after 4 hrs; type: functional, organism-based; parameters: dose 100 mg/kg; how it was run: as §1
Mus musculus [5] = assay: Anticonvulsant activity in albino CF1 mouse assessed as protection against maximal electroshock-induced seizures at 30 mg/kg, ip after 0.5 hrs; type: functional, organism-based; parameters: dose 30 mg/kg; how it was run: as §1
Mus musculus [6] = assay: Neurotoxicity in albino CF1 mouse assessed as minimal motor impairment at 30 mg/kg, ip after 0.5 hrs by rotarod test; type: toxicity, organism-based; parameters: dose 30 mg/kg, route intraperitoneal; conditions: in vivo; how it was run: as §1
Mus musculus [7] = assay: Neurotoxicity in albino CF1 mouse assessed as minimal motor impairment at 100 mg/kg, ip after 4 hrs by rotarod test; type: toxicity, organism-based; parameters: dose 100 mg/kg, route intraperitoneal; conditions: in vivo; how it was run: as §1
Rattus norvegicus [8] = assay: Neurotoxicity in pilocarpine-induced status epilepticus Sprague-Dawley albino rat model assessed as minimal motor impairment at 300 mg/kg, ip after 2 hrs by rotarod test; type: toxicity, organism-based; parameters: dose 300 mg/kg, route intraperitoneal; conditions: in vivo
How it was run: (§2)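 Rat pilocarpine status epilepticus model: test carbamate given at 0 or 30 min after the first observed Racine stage 3 motor seizure, which marks SE onset. Neurotoxicity was scored within the same model.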

Rattus norvegicus [9] = assay: Anticonvulsant activity in Sprague-Dawley albino rat assessed as protection against pilocarpine-induced status epilepticus at 200 mg/kg, ip; type: functional, organism-based; parameters: dose 200 mg/kg
How it was run: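 Pilocarpine status epilepticus model in rats. Number and severity of convulsive seizures were observed behaviourally.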

Mus musculus [10] = assay: Anticonvulsant activity in albino CF1 mouse assessed as protection against subcutaneous metrazol-induced seizures at 30 mg/kg, ip after 4 hrs; type: functional, organism-based; parameters: dose 30 mg/kg; how it was run: as §1
Mus musculus [11] = assay: Anticonvulsant activity in albino CF1 mouse assessed as protection against subcutaneous metrazol-induced seizures at 300 mg/kg, ip after 4 hrs; type: functional, organism-based; parameters: dose 300 mg/kg; how it was run: as §1
Rattus norvegicus [12] = assay: Neurotoxicity in pilocarpine-induced status epilepticus Sprague-Dawley albino rat model assessed as minimal motor impairment at 100 mg/kg, ip after 4 hrs by rotarod test; type: toxicity, organism-based; parameters: dose 100 mg/kg, route intraperitoneal; conditions: in vivo
Rattus norvegicus [13] = assay: Neurotoxicity in pilocarpine-induced status epilepticus Sprague-Dawley albino rat model assessed as minimal motor impairment at 100 mg/kg, ip after 1 hr by rotarod test; type: toxicity, organism-based; parameters: dose 100 mg/kg, route intraperitoneal; conditions: in vivo
Rattus norvegicus [14] = assay: Neurotoxicity in pilocarpine-induced status epilepticus Sprague-Dawley albino rat model assessed as minimal motor impairment at 300 mg/kg, ip after 4 hrs by rotarod test; type: toxicity, organism-based; parameters: dose 300 mg/kg, route intraperitoneal; conditions: in vivo; how it was run: as §2
Mus musculus [15] = assay: Anticonvulsant activity in albino CF1 mouse assessed as protection against maximal electroshock-induced seizures at 300 mg/kg, ip after 4 hrs; type: functional, organism-based; parameters: dose 300 mg/kg; how it was run: as §1
Mus musculus [16] = assay: Neurotoxicity in albino CF1 mouse assessed as minimal motor impairment at 100 mg/kg, ip after 0.5 hrs by rotarod test; type: toxicity, organism-based; parameters: dose 100 mg/kg, route intraperitoneal; conditions: in vivo; how it was run: as §1
Mus musculus [17] = assay: Neurotoxicity in albino CF1 mouse assessed as minimal motor impairment at 30 mg/kg, ip after 4 hrs by rotarod test; type: toxicity, organism-based; parameters: dose 30 mg/kg, route intraperitoneal; conditions: in vivo; how it was run: as §1
Rattus norvegicus [18] = assay: Neurotoxicity in pilocarpine-induced status epilepticus Sprague-Dawley albino rat model assessed as minimal motor impairment at 100 mg/kg, ip after 2 hrs by rotarod test; type: toxicity, organism-based; parameters: dose 100 mg/kg, route intraperitoneal; conditions: in vivo
Mus musculus [19] = assay: Anticonvulsant activity in albino CF1 mouse assessed as protection against subcutaneous metrazol-induced seizures at 100 mg/kg, ip after 0.5 hrs; type: functional, organism-based; parameters: dose 100 mg/kg; how it was run: as §1
Mus musculus [20] = assay: Anticonvulsant activity in albino CF1 mouse assessed as protection against maximal electroshock-induced seizures at 30 mg/kg, ip after 4 hrs; type: functional, organism-based; parameters: dose 30 mg/kg; how it was run: as §1
Rattus norvegicus [21] = assay: Neurotoxicity in pilocarpine-induced status epilepticus Sprague-Dawley albino rat model assessed as minimal motor impairment at 100 mg/kg, ip after 0.25 hr by rotarod test; type: toxicity, organism-based; parameters: dose 100 mg/kg, route intraperitoneal; conditions: in vivo
Rattus norvegicus [22] = assay: Neurotoxicity in pilocarpine-induced status epilepticus Sprague-Dawley albino rat model assessed as minimal motor impairment at 300 mg/kg, ip after 0.25 hr by rotarod test; type: toxicity, organism-based; parameters: dose 300 mg/kg, route intraperitoneal; conditions: in vivo; how it was run: as §2
Rattus norvegicus [23] = assay: Neurotoxicity in pilocarpine-induced status epilepticus Sprague-Dawley albino rat model assessed as minimal motor impairment at 300 mg/kg, ip after 0.5 hrs by rotarod test; type: toxicity, organism-based; parameters: dose 300 mg/kg, route intraperitoneal; conditions: in vivo; how it was run: as §2
Mus musculus [24] = assay: Neurotoxicity in albino CF1 mouse assessed as minimal motor impairment at 300 mg/kg, ip after 4 hrs by rotarod test; type: toxicity, organism-based; parameters: dose 300 mg/kg, route intraperitoneal; conditions: in vivo; how it was run: as §1
Mus musculus [25] = assay: Anticonvulsant activity in albino CF1 mouse assessed as protection against subcutaneous metrazol-induced seizures at 30 mg/kg, ip after 0.5 hrs; type: functional, organism-based; parameters: dose 30 mg/kg; how it was run: as §1
Rattus norvegicus [26] = assay: Neurotoxicity in pilocarpine-induced status epilepticus Sprague-Dawley albino rat model assessed as minimal motor impairment at 100 mg/kg, ip after 0.5 hrs by rotarod test; type: toxicity, organism-based; parameters: dose 100 mg/kg, route intraperitoneal; conditions: in vivo
Mus musculus [27] = assay: Neurotoxicity in albino CF1 mouse assessed as minimal motor impairment at 300 mg/kg, ip after 0.5 hrs by rotarod test; type: toxicity, organism-based; parameters: dose 300 mg/kg, route intraperitoneal; conditions: in vivo; how it was run: as §1
Rattus norvegicus [28] = assay: Anticonvulsant activity in Sprague-Dawley albino rat assessed as protection against maximal electroshock-induced seizures at 30 mg/kg, po after 4 hrs; type: functional, organism-based; parameters: dose 30 mg/kg
How it was run: (§3)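 Rats dosed orally. Anti-MES protection was scored as animals protected over animals tested at each time after dosing. Neurotoxicity was scored as motor impairment or sedation, as animals affected over animals tested.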

Rattus norvegicus [29] = assay: Neurotoxicity in pilocarpine-induced status epilepticus Sprague-Dawley albino rat model assessed as minimal motor impairment at 30 mg/kg, ip after 0.5 hrs by rotarod test; type: toxicity, organism-based; parameters: dose 30 mg/kg, route intraperitoneal; conditions: in vivo; how it was run: as §2
Rattus norvegicus [30] = assay: Neurotoxicity in pilocarpine-induced status epilepticus Sprague-Dawley albino rat model assessed as minimal motor impairment at 30 mg/kg, ip after 1 hr by rotarod test; type: toxicity, organism-based; parameters: dose 30 mg/kg, route intraperitoneal; conditions: in vivo; how it was run: as §2
Rattus norvegicus [31] = assay: Neurotoxicity in pilocarpine-induced status epilepticus Sprague-Dawley albino rat model assessed as minimal motor impairment at 30 mg/kg, ip after 4 hrs by rotarod test; type: toxicity, organism-based; parameters: dose 30 mg/kg, route intraperitoneal; conditions: in vivo; how it was run: as §2
Rattus norvegicus [32] = assay: Neurotoxicity in pilocarpine-induced status epilepticus Sprague-Dawley albino rat model assessed as minimal motor impairment at 300 mg/kg, ip after 1 hr by rotarod test; type: toxicity, organism-based; parameters: dose 300 mg/kg, route intraperitoneal; conditions: in vivo; how it was run: as §2
Rattus norvegicus [33] = assay: Anticonvulsant activity in Sprague-Dawley albino rat assessed as protection against maximal electroshock-induced seizures at 30 mg/kg, po after 30 mins; type: functional, organism-based; parameters: dose 30 mg/kg; how it was run: as §3
Rattus norvegicus [34] = assay: Neurotoxicity in Sprague-Dawley albino rat assessed as minimal motor impairment at 30 mg/kg, po by rotarod test; type: toxicity, organism-based; parameters: dose 30 mg/kg, route oral; conditions: in vivo; how it was run: as §3
Rattus norvegicus [35] = assay: Anticonvulsant activity in Sprague-Dawley albino rat assessed as protection against pilocarpine-induced status epilepticus at 130 mg/kg, ip administered 0 and 30 mins after status epilepticus onset
Rattus norvegicus [36] = assay: Anticonvulsant activity in Sprague-Dawley albino rat assessed as protection against maximal electroshock-induced seizures at 30 mg/kg, po after 15 mins; type: functional, organism-based; parameters: dose 30 mg/kg; how it was run: as §3
Rattus norvegicus [37] = assay: Neurotoxicity in pilocarpine-induced status epilepticus Sprague-Dawley albino rat model assessed as minimal motor impairment at 30 mg/kg, ip after 2 hrs by rotarod test; type: toxicity, organism-based; parameters: dose 30 mg/kg, route intraperitoneal; conditions: in vivo; how it was run: as §2
Rattus norvegicus [38] = assay: Anticonvulsant activity in Sprague-Dawley albino rat assessed as protection against maximal electroshock-induced seizures at 30 mg/kg, po after 2 hrs; type: functional, organism-based; parameters: dose 30 mg/kg; how it was run: as §3
Rattus norvegicus [39] = assay: Neurotoxicity in pilocarpine-induced status epilepticus Sprague-Dawley albino rat model assessed as minimal motor impairment at 30 mg/kg, ip after 0.25 hr by rotarod test; type: toxicity, organism-based; parameters: dose 30 mg/kg, route intraperitoneal; conditions: in vivo; how it was run: as §2
Rattus norvegicus [40] = assay: Anticonvulsant activity in Sprague-Dawley albino rat assessed as protection against maximal electroshock-induced seizures at 30 mg/kg, po after 1 hr; type: functional, organism-based; parameters: dose 30 mg/kg; how it was run: as §3
Mus musculus [41] = assay: Anticonvulsant activity in albino CF1 mouse assessed as protection against maximal electroshock-induced seizures at 100 mg/kg, ip after 0.5 hrs; type: functional, organism-based; parameters: dose 100 mg/kg; how it was run: as §1

SMILES | Activity (Mus musculus [1]) | Activity (Mus musculus [2]) | Activity (Mus musculus [3]) | Activity (Mus musculus [4]) | Activity (Mus musculus [5]) | Activity (Mus musculus [6]) | Activity (Mus musculus [7]) | Activity (Rattus norvegicus [8]) | Activity (Mus musculus [10]) | Activity (Mus musculus [11]) | Activity (Rattus norvegicus [12]) | Activity (Rattus norvegicus [13]) | Activity (Mus musculus [15]) | Activity (Mus musculus [16]) | Activity (Mus musculus [17]) | Activity (Rattus norvegicus [18]) | Activity (Mus musculus [19]) | Activity (Mus musculus [20]) | Activity (Rattus norvegicus [21]) | Activity (Rattus norvegicus [22]) | also measured
CC(C)C(C)COC(N)=O (racemic) | inactive | Active | Active | inactive | inactive | Non-toxic | Non-toxic | Non-toxic | inactive | inactive | Non-toxic | Non-toxic | inactive | Non-toxic | Non-toxic | Non-toxic | inactive | inactive | Non-toxic | Toxic | Activity (Rattus norvegicus [9]): Active; Activity (Rattus norvegicus [14]): Non-toxic; Activity (Rattus norvegicus [23]): Toxic; Activity (Mus musculus [24]): Non-toxic; Activity (Mus musculus [25]): inactive; Activity (Rattus norvegicus [26]): Non-toxic; Activity (Mus musculus [27]): Toxic
CC1(C)C(COC(N)=O)C1(C)C | inactive | Active | Active | inactive | inactive | Non-toxic | Non-toxic | Toxic | inactive | inactive | Non-toxic | Toxic | inactive | Non-toxic | Non-toxic | Non-toxic | inactive | inactive | Toxic | Toxic | Activity (Rattus norvegicus [28]): inactive; Activity (Rattus norvegicus [29]): Non-toxic; Activity (Rattus norvegicus [30]): Non-toxic; Activity (Rattus norvegicus [31]): Non-toxic; Activity (Rattus norvegicus [32]): Toxic; Activity (Rattus norvegicus [33]): inactive; Activity (Rattus norvegicus [34]): Non-toxic; Activity (Rattus norvegicus [35]): inactive; Activity (Rattus norvegicus [14]): Non-toxic; Activity (Rattus norvegicus [36]): inactive; Activity (Rattus norvegicus [37]): Non-toxic; Activity (Rattus norvegicus [38]): inactive; Activity (Rattus norvegicus [39]): Non-toxic; Activity (Rattus norvegicus [23]): Toxic; Activity (Mus musculus [24]): Non-toxic; Activity (Mus musculus [25]): inactive; Activity (Rattus norvegicus [26]): Toxic; Activity (Mus musculus [27]): Toxic
CC(C)(C)COC(N)=O | inactive | inactive | inactive | inactive | inactive | Non-toxic | Non-toxic | Toxic | inactive | inactive | Non-toxic | Non-toxic | inactive | Non-toxic | Non-toxic | Non-toxic | inactive | inactive | Non-toxic | Toxic | Activity (Rattus norvegicus [32]): Toxic; Activity (Rattus norvegicus [33]): inactive; Activity (Rattus norvegicus [34]): Non-toxic; Activity (Rattus norvegicus [9]): Active; Activity (Rattus norvegicus [40]): inactive; Activity (Mus musculus [41]): inactive; Activity (Rattus norvegicus [38]): inactive; Activity (Rattus norvegicus [23]): Toxic; Activity (Mus musculus [24]): Non-toxic; Activity (Mus musculus [25]): inactive; Activity (Rattus norvegicus [26]): Non-toxic; Activity (Mus musculus [27]): Non-toxic
